Tested on: MS2 coat protein
Assay: apparent Kd, MS2 coat protein; higher = weaker binding; RNA-MaP array; FMN 200 µM where present
How it was run: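 Stalled E. coli RNA polymerase transcribed the designs on Illumina sequencing-chip clusters. SNAP-549-labelled MS2 coat protein was titrated from 0.7 or 1.5 nM, doubling to 3 µM, without and then with constant ligand, in 100 mM Tris-HCl pH 7.5, 80 mM KCl, 4 mM MgCl2, BSA, DTT, yeast tRNA and Tween-20. Per-cluster binding curves were fitted to green signal normalised to red-channel RNA signal and control-cluster median Fmax. The apparent Kd is the median of the filtered fits.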

[1] = designed as: OFF switch for flavin mononucleotide, no ligand
[2] = ligand present: flavin mononucleotide, designed as: OFF switch for flavin mononucleotide
[3] = designed as: ON switch for flavin mononucleotide, no ligand
[4] = ligand present: flavin mononucleotide, designed as: ON switch for flavin mononucleotide

| Sequence | apparent Kd [1] [nM] | apparent Kd [2] [nM] | apparent Kd [3] [nM] | apparent Kd [4] [nM] |
| --- | --- | --- | --- | --- |
| UAUAUAAUUAAGAGCUGGUCCAAAACAUGAGGAUCACCCAUGUAGGAUAUCAGCACGAUAAGUGCUGAGAAGGACAUCCAGCUC | 18.5 | 16.4 |  |  |
| UAAUAAUAAUAAUAGCAGUAUUACAUGAGGAUCACCCAUGUAUAGGAUAUCGUCAGGAAUACUGUCGAGAAGGAUACAAACUGC | 20.7 | 28.7 |  |  |
| CACCGUUACAGAGGAUAUGACACAUGAGGAUCACCCAUGUAAUAAAUGAGAAUUUCGAAUGUAACUCAGAAGGCUGGAAUCGGC | 30.5 | 52.8 |  |  |
| UUUGGGUCAGGAUAUUGUUAGUUUAGUUGUUUGUAUUAGUUCGAGAAGGGACAUGAGGAUCACCCAUGUGGUAA | 94.9 | 69.9 |  |  |
| GUCAGCUCGUGAGGAUAUACAACACUCCUUCGGCAGUGUAUUAAGAUCACAUGAGGAUCACCCAUGUAGAAGGCACGAGCUGAU | 14.8 | 201 |  |  |
| UAAGCCGGGUCUGCAUGAGCUUACAUGAGGAUCACCCAUGUAAGAAGGGACGCUACGUUAUAGUGUCAGGAUAUUGCGAACGGG | 5.15 | 5.66 |  |  |
| UUUAAUCGAAACAUGAGGAUCACCCAUGUGUUGUAAUUAACAUAGGAUAUUUGUAUACUUUUGUAAAAGAAGGAUGAUAAUACU |  |  | 17.1 | 13.6 |
| UUUAUGUCAGGAUAUACAUGAGGAUCACCCAUGUAUAUCUUAAAAUAUACAUGGGUAUGUAGAAGGGACCUCCU | 86.5 | 77.1 |  |  |
| AAAAAACAUGAGGAUCACCCAUGUGAGGAUAUGGAAAAAAAAAAAAAAAAAAAAAAAACCAGAAGGCACAAAAA | 92.6 | 60 |  |  |
| CGGUGUAGAGGAUAUACGUGAAUUUUGUUAUAUGAUAAUUUACAUGAGGAUCACCCAUGUAGAAGGCUAUAGCG | 17.9 | 18.1 |  |  |
| AAAAGGUCAGGAUAUGCCCUCCUGGUGGAAAAGCCUGGUGGGCAGAAGGGACAUGAGGAUCACCCAUGUAAAAA | 60.8 | 81.8 |  |  |
| GGUCCAUCUGUUAGGAUAUGCUUUGGGCUUCCGCAGUAGAAGGAACAUGAGGAUCACCCAUGUCCGAUGCCGUA | 20.4 | 25.4 |  |  |
| UGAUAGGACAGAGGAUAUACGGAUAGGAUCUACUAUCUUCCUCAAAUAACAUGAGGAUCACCCAUGUAGAAGGCUGUCCUAUCU | 126 | 887 |  |  |
| ACAUGAGGAUCACCCAUGUUAAACGAGGAUAUUUGACUGCACAUGAGGUUCACCCAUGUUCUGCCGAAGAAGGUGUAAAUAAUU |  |  | 39.2 | 31.2 |
| UUAUGUGUUGUAGGAUAUCAUUAGAUUUGUAAUUUAAUUGUAAUUUACAUAUGAGAAGGACAUUUACAUGAGGAUCACCCAUGU | 12.5 | 9.6 |  |  |
| GGAUAGGACAGAGGAUAUAGGUGCUAGAGAUACUAGCAAAAUUUCCUCACAUGAGGAUCACCCAUGUAGAAGGCUGUCCUAUCG | 11.5 | 25.4 |  |  |
| AUAUUAUUGAUCCAUUUUUUCAACAUGAGGAUCACCCAUGUGCAGGAUAUCGUGAUUAUUAUCAACGAGAAGGGCAAAUUCAUU | 76.5 | 234 |  |  |
| AAUCCACAUGAGGAUCACCCAUGUCAGGAUAUCGCGCGCGCGUUUUCGGUCUUGCGCGCGAGAAGGGACGGCUG | 26.2 | 46 |  |  |
| AAACACAAACAUGAGGAUCACCCAUGUUAUGAAAAUAUUGGGAGAAGGGCGAUUGCAAAGCAAUCGCAGGAUAUUCGUAUUGUG |  |  | 34.4 | 12.2 |
| ACUUGUUACUUAUUCAUUGAUUUGUAGGAUAUACGUACAUGAGGAUCACCCAUGUUACAUGUUAUGUAGAAGGACAUCUAAUUU | 12.2 | 12.6 |  |  |
| AACUUGCGCACAGGAUAUCCACGGAGCGGACGUGGAGAAGGGUGACAUGAGGAUCACCCAUGUACGUAAGUCUAGAUCACUUCC |  |  | 198 | 19.1 |
| CCGGCUUAGGAGGAUAUGGGAGUCGAUAGACACCCAGAAGGCCUAACAUGAGGAUCACCCAUGUGUCCUACCGG | 23.4 | 109 |  |  |
| UCUCGGUGUUCAGGAUAUGCAUCAAGGUUGUACGCAGAAGGGAACAUGAGGAUCACCCAUGUGUCCGAGCUGGGACGAGGGACG | 37.9 | 188 |  |  |
